From ChEMBL document CHEMBL2311339, “Identification of GZD824 as an orally bioavailable inhibitor that targets phosphorylated and nonphosphorylated breakpoint cluster region-Abelson (Bcr-Abl) kinase and overcomes clinically acquired mutation-induced resistance against imatinib” (J Med Chem, 2013)
The source made the active and inactive calls. The rule behind the calls is not given here.

Key:
[1] = molecular target: Tyrosine-protein kinase ABL1 (Homo sapiens, UniProt P00519); test: Binding affinity to non phosphorylated wild type ABL1 (unknown origin) after 1 hr
[2] = tested on: K562; test: Antitumor activity against human K562 cells xenografted in po dosed mouse assessed as inhibition of tumor growth administered qd for 14 days; type: functional, organism-based
In short: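 K562 cells suspended in normal saline (2.5 × 10^7 cells/mL), 0.2 mL injected subcutaneously into the right flank. Mice were randomised once mean tumour volume reached 100−200 mm3. Oral gavage once daily for 14 days, in 1% DMSO/22.5% Cremophor/7.5% ethanol/69% saline. Tumour volume (L × W²/2) and body weight taken every 2 days; recurrence followed 20 days after dosing stopped. n = 10/group; unpaired t test versus vehicle.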

[3] = molecular target: Tyrosine-protein kinase ABL1 (Homo sapiens, UniProt P00519, T315I); test: Binding affinity to phosphorylated ABL1 T315I mutant (unknown origin) after 1 hr
[4] = Cytotoxicity against mouse BA/F3 cells expressing BCR-ABL Y253F mutant assessed as growth inhibition after 72 hrs by CCK-8 assay; details: BaF3, 72 h
[5] = cells; details: Mus musculus, BaF3, 72 h
[6] = molecular target: Tyrosine-protein kinase ABL1 (Homo sapiens, UniProt P00519, E255K); test: Inhibition of human recombinant ABL1 E255K mutant expressed in insect cells after 30 mins by FRET assay; type: cell-based
[7] = tested on: BaF3; test: Antitumor activity against mouse BA/F3 cells expressing BCR-ABL T315I mutant allografted in SCID mouse assessed as inhibition of tumor growth at 5 to 10 mg/kg/day, po qd for 14 days; type: functional, organism-based
In short: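 Ba/F3 cells stably expressing Bcr-Abl (wild type or mutant) were grown in RPMI 1640 with 10% FBS and no IL-3, then suspended in saline (2.5 × 10^7 cells/mL) and given as 0.2 mL s.c. in the right flank. Groups were randomised at 100−200 mm3. Once-daily oral gavage for 14 days in DMSO/Cremophor/ethanol/saline vehicle; reference imatinib 50 or 100 mg/kg/day. Volume L × W²/2 every 2 days; n = 10; t test versus vehicle.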

[8] = tested on: KU812; test: Antitumor activity against human KU812 cells xenografted in mouse assessed as induction of tumor regression at 1 mg/kg, po qd for 14 days; type: functional, organism-based; parameters: dose 1 mg/kg
[9] = tested on: HL-60; test: Cytotoxicity against human HL60 cells […] assessed as growth inhibition after 72 hrs by CCK-8 assay; type: functional, cell-based; details: HL-60, 72 h
In short: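 Log-phase human leukemia cells were seeded at about 3000 cells/well and treated 24 h later for 72 h. CCK-8 was then incubated with the cells for 3 h and read as OD450 − OD650. Viability was normalized to vehicle wells and cell-free blanks, and IC50 taken as the mean of three experiments.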

[10] = Cytotoxicity against mouse BA/F3 cells expressing BCR-ABL E359V mutant assessed as growth inhibition after 72 hrs by CCK-8 assay; details: BaF3, 72 h

Q: Which results are given for `Cc1ccc(C(=O)Nc2ccc(CN3CCN(C)CC3)c(C(F)(F)F)c2)cc1C#Cc1cnc2[nH]ncc2c1` [OLVEREMBATINIB]?
A: Kd [1]: 0.32 nM; TGI [2]: Dose-dependent effect; Kd [3]: 3.2 nM; IC50 [4]: 11 nM; IC50 [5]: 6 nM; IC50 [6]: 0.27 nM; TGI [7]: inactive; Activity [8]: Active; IC50 [9]: 349 nM; IC50 [10]: 2.3 nM
